The list is not random: actives were taken first. Their share in the collection is about 3.5%.
HIV Env fusion = blocks HIV Env-driven cell-cell fusion | HeLa-JRFL Env/CEM21 cell fusion, luciferase | inhibition, % at 12.3 µM | 360,000 tested, 1.1% active | AID 651610;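 active = mean replicate inhibition score of at least 50 and every replicate individually at or above 50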;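 note: 0% = plate neutral controls and 100% = maraviroc near 300 nM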
FGF22 binding = shifts melting point of recombinant human FGF22 | recombinant FGF22 thermal shift, SYPRO orange fluorescence; percent of sucrose octasulfate shift, DMSO zero | activity (Tm shift, normalised), % at 9.99 µM | 340,000 tested, 1.5% active;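 active = mean Tm shift, scaled 0 neutral to 100 positive control, at about 1.3% or above, every replicate too, limit read from the data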
rRNA inh HTS = inhibits bacterial ribosomal RNA function over humanized ribosomes; E. coli WT GFP vs humanized-ribosome RFP mutants, fluorescence, 24 h; active compounds read low; DMSO median 0, no signal -100; GFP signal change (wild-type ribosome), % (test concentration not listed); 350,000 tested, 1.6% active;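 active = significant combined selectivity score with lowered wild-type GFP, culture density cut under 30%, mutant RFP and density less affected; inactive = any of these conditions unmet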
PGC1a acetyl inh = PGC1a acetylation modulation, inhibitor mode. U2OS PGC1a acetylation, AlphaScreen anti-acetyl-lysine; with virally co-expressed GCN5 acetyltransferase. inhibition, % at 15.6 µM. 350,000 tested, 0.17% active;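 active = every replicate shows inhibition of at least 40%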;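 note: 0% = neutral control wells and 100% = positive control wells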
Cneo AK release = Cryptococcus neoformans lysis via adenylate kinase release | AID 651654 | lysis activity, % at 15 µM | 360,000 tested, 0.2% active | C. neoformans lysis, adenylate kinase release luminescence, 4 h; normalised: neutral wells 0, clomiphene wells 100;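 active = mean lysis activity across replicates of at least 80%, whatever share of replicates individually reach that level; inactive = mean lysis activity below 80%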
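Material: C. neoformans cells; Schedule: 4 h static compound exposure, 37 °C, read 1 h post-reagent; Measured by: adenylate kinase release luminescence; Read-out: signal increase indicating cell lysis; Controls: Clomiphene as positive lysis control.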
ERAP1 inh = ERAP1 (human) enzyme inhibition. Q9NZ08. recombinant ERAP1, Leu-AMC fluorescence, 60 min. inhibition, % at 10.7 µM. 340,000 tested, 0.15% active;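 active = mean replicate inhibition of at least 30%, or all replicates individually reaching that 30% level; inactive = mean below 30% and not every replicate reaching it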;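 note: 0% = neutral control wells and 100% = L-leucinethiol positive control wells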
Target sequence (Q9NZ08 whole entry, looked up): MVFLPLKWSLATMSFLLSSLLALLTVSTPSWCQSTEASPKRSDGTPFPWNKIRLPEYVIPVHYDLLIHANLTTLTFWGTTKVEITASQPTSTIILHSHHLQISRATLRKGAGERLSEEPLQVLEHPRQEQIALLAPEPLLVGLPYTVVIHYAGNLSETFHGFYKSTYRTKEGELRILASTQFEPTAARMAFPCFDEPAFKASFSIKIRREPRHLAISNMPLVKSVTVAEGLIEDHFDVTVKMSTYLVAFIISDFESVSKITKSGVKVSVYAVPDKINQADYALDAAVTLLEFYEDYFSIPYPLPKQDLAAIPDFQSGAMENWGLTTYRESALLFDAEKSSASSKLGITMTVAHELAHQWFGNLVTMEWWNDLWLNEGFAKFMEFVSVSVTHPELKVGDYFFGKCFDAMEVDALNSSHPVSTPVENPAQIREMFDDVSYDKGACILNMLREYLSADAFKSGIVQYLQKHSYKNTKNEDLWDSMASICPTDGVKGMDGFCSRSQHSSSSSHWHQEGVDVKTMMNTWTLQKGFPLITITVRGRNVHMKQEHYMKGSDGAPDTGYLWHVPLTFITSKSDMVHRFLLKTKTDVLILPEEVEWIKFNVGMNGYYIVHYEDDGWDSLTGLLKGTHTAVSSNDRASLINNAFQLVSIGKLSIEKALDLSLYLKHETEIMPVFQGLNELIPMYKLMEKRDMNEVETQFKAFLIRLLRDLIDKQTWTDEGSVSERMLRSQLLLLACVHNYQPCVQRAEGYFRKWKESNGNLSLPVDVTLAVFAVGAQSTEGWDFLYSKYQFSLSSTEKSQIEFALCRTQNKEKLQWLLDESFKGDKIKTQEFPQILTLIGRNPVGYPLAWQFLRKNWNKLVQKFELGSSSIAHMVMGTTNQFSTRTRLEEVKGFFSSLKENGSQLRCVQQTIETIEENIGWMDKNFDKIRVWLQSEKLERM
* marks the source's active call; other numbers are inactive results; [ ] = remark or other dose.

Screening CCOC(=O)CN(C(=O)CNC(=O)c1ccco1)C(C(=O)NC1CCCC1)c1ccccc1OCC (stereo unspecified) returned HIV Env fusion inactive, PGC1a acetyl inh -5.8 and Cneo AK release -1.7.
O=C(O)CCC(=O)Nc1ccc(S(=O)(=O)c2ccc(NC(=O)CCC(=O)O)cc2)cc1 was read as HIV Env fusion -2.6, FGF22 binding 0.2, rRNA inh HTS 8.6, PGC1a acetyl inh -10.2, Cneo AK release -3.3 and ERAP1 inh 0.1.
Screening CCCN(CC(=O)Nc1ccccc1C)C(=O)c1cccc(S(=O)(=O)N2CCc3ccccc3C2)c1 returned HIV Env fusion 10.3, FGF22 binding -0.4, rRNA inh HTS -21.4*, PGC1a acetyl inh 6.1, Cneo AK release 4.2 and ERAP1 inh -0.4.
`CCN(CC)C(=O)c1ncn2c1C(=O)NC[C@@H]2C` gave HIV Env fusion 117.4*, FGF22 binding -0.2, rRNA inh HTS 17.3 and ERAP1 inh 0.6.
`COc1ccccc1CNC(=O)C(C)Sc1ccsc1[N+](=O)[O-]` (stereo unspecified) gave HIV Env fusion -5.7, FGF22 binding -0.1, rRNA inh HTS 3.8 and ERAP1 inh 5.0.
For O=C(CCC(=O)N1CCN(c2ccc(F)cc2)CC1)N1CCN(c2ccc(F)cc2)CC1 the results were HIV Env fusion 28.4, FGF22 binding -0.1, rRNA inh HTS -21.2*, PGC1a acetyl inh 2.3, Cneo AK release 0.6 and ERAP1 inh 0.4.
`COc1ccc(C(=O)Nc2nc3ccc(S(C)(=O)=O)cc3s2)cc1` gave HIV Env fusion -16.3, PGC1a acetyl inh -6.1 and Cneo AK release 3.1.
For Cc1ccc(NC(=O)C[n+]2cc(-c3ccc(C)cc3)n3c2CCC3)cc1 the results were HIV Env fusion 9.1, FGF22 binding 0.2, PGC1a acetyl inh 8.1, Cneo AK release 2.6 and ERAP1 inh 3.4.
`Cc1c(N=Cc2ccc(Cl)o2)c(=O)n(-c2ccccc2)n1C` gave FGF22 binding 0.1, rRNA inh HTS 5.5, PGC1a acetyl inh 30.4 and ERAP1 inh 2.4.
CCOC(=O)C(=O)Cc1nc(OCc2ccccc2)cc(OCc2ccccc2)n1 was read as FGF22 binding 43.0*, rRNA inh HTS 7.8, PGC1a acetyl inh 10.9, Cneo AK release -4.8 and ERAP1 inh 1.1.
For COc1cccc2sc(=NC(=O)CS(=O)(=O)c3ccc(F)cc3)n(C)c12 the results were HIV Env fusion -4.1, FGF22 binding -0.3, rRNA inh HTS 8.4, PGC1a acetyl inh 1.8, Cneo AK release 0.2 and ERAP1 inh 0.7.
C=CCOC(=O)C1=C(C)NC(SCC(=O)Nc2nccs2)=C(C#N)C1c1ccc(Cl)cc1 (stereo unspecified) was read as HIV Env fusion 103.0*, rRNA inh HTS -17.6, PGC1a acetyl inh -16.7, Cneo AK release -0.3 and ERAP1 inh 8.1.
O=C(c1cccs1)N(Cc1ccc(F)cc1)C1CCS(=O)(=O)C1 (stereo unspecified) was read as HIV Env fusion -10.8, FGF22 binding -0.2, rRNA inh HTS 5.3, Cneo AK release 2.4 and ERAP1 inh -1.5.
For COC(=O)c1ccc(OCC2c3cc(OC)c(OC)cc3CCN2C(C)=O)cc1 (stereo unspecified) the results were HIV Env fusion 13.6, FGF22 binding 0.3, rRNA inh HTS 7.6, PGC1a acetyl inh 33.4, Cneo AK release -1.6 and ERAP1 inh 2.0.
C/C(=N\NC(=O)c1ccncc1)c1cc2ccccc2o1 was read as HIV Env fusion 17.9, FGF22 binding 0.3, Cneo AK release 0.4 and ERAP1 inh 2.1.
CCOC(=O)CNC(=O)c1sc(NC(=O)c2ccccc2F)nc1C was read as FGF22 binding 0.2, rRNA inh HTS 9.3, PGC1a acetyl inh 4.5, Cneo AK release -0.5 and ERAP1 inh 0.6.
`Cc1cc2c3c(c1C)C1(C(=O)N3C(C)(C)CC2C)C(C#N)=C(N)Oc2cc(O)ccc21` (stereo unspecified) gave HIV Env fusion 61.9*, PGC1a acetyl inh -7.3 and Cneo AK release 0.4.
`COc1ccccc1N1CCN(c2ccc([N+](=O)[O-])cn2)CC1` gave HIV Env fusion 0.5, FGF22 binding -0.2, rRNA inh HTS -20.9*, PGC1a acetyl inh -6.6, Cneo AK release -0.9 and ERAP1 inh -0.2.
For Cc1nc(-c2ccc(C(=O)Nc3ccc(F)cc3)cc2)cs1 the results were HIV Env fusion -36.0, FGF22 binding 43.2*, rRNA inh HTS 10.4, PGC1a acetyl inh 8.3 and ERAP1 inh 0.9.
`COCCCn1c(C(=O)Nc2ccc3c(c2)OCO3)cc2c(=O)n3ccccc3nc21` gave HIV Env fusion 1.9, FGF22 binding -0.1, rRNA inh HTS 1.8, PGC1a acetyl inh -12.8, Cneo AK release 0.3 and ERAP1 inh 3.1.
For CCNC(=O)C[C@H]1CC[C@H](NC(=O)NC2CCCCC2)[C@@H](CO)O1 the results were HIV Env fusion 11.9[16.7 µM], FGF22 binding -0.3, rRNA inh HTS -6.1, PGC1a acetyl inh -6.8, Cneo AK release 107.4* and ERAP1 inh 1.2.
For COc1cc(NC(=O)Cc2nn(C)c(=O)c3ccccc23)cc(OC)c1OC the results were FGF22 binding -0.2, rRNA inh HTS -3.8, PGC1a acetyl inh 8.4, Cneo AK release 0.2 and ERAP1 inh -3.0.
`O=C(CCN1CCCCC1)N[C@H]1CC[C@H](CCn2cc(-c3ccccc3)nn2)O[C@@H]1CO` gave HIV Env fusion 77.5*[16.7 µM], FGF22 binding -0.5, rRNA inh HTS 0.9, PGC1a acetyl inh 8.2, Cneo AK release 2.7 and ERAP1 inh -1.5.
`CC(C)NC(=O)Nc1ccc2c(c1)C(=O)N([C@H](C)CO)C[C@@H](C)[C@@H](CN(C)C(=O)CCC(F)(F)F)OCCCC[C@@H](C)O2` gave HIV Env fusion 79.4*[16.7 µM], FGF22 binding -0.7, rRNA inh HTS 0.1, PGC1a acetyl inh 3.9, Cneo AK release 0.3 and ERAP1 inh -1.9.
`CC(C)c1ccccc1NC(=S)NC(C)c1ccccc1` (stereo unspecified) gave HIV Env fusion -1.0, FGF22 binding 43.6*, rRNA inh HTS -18.1 and ERAP1 inh -0.4.
`O=C(CSc1nncn1-c1ccccc1)Nc1ccccc1` gave HIV Env fusion -27.4, FGF22 binding 0.0, rRNA inh HTS 6.1, PGC1a acetyl inh -2.0, Cneo AK release -0.4 and ERAP1 inh -2.0.
For Cc1cccnc1Nc1nc(-c2ccc(O)cc2O)cs1 the results were PGC1a acetyl inh -17.6 and Cneo AK release -7.1.
`O=C(C[C@@H]1C[C@H]2c3cc(NC(=O)Nc4ccccc4)ccc3O[C@H]2[C@H](CO)O1)NCc1cccnc1` gave HIV Env fusion 62.8*[16.7 µM], FGF22 binding -0.1, rRNA inh HTS -2.9, PGC1a acetyl inh -4.0 and Cneo AK release 0.7.
